Here are results for nine molecules from ChEMBL document CHEMBL1811827, “Novel nonsecosteroidal vitamin D3 carboxylic acid analogs for osteoporosis, and SAR analysis” (Bioorg Med Chem, 2011).

Molecules are shown by their SMILES. Where only a bound is given, the exact number is not on record here.

Series [1] can be described thus: Half life in Sprague-Dawley rat at 100 ug/kg, iv. Format: ADME, organism-based. The note with it: in vivo, 0.1 mg/kg. A digest of the protocol:
(§1)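 Rats given 100 µg/kg orally or intravenously; F, T1/2, Cmax, AUCinf, MRT and total clearance derived.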

The nature of series [2]: Cmax in Sprague-Dawley rat at 100 ug/kg, po. Further details: dose 100 ug/kg, route oral. To be noted: in vivo, 0.1 mg/kg. Format: ADME, organism-based. In outline: as §1
Series [3] in a line: Mean residence time in Sprague-Dawley rat at 100 ug/kg, iv. The note with it: in vivo, 0.1 mg/kg. Format: ADME, organism-based. A digest of the protocol: as §1
Series [4] in a line: Mean residence time in Sprague-Dawley rat at 100 ug/kg, po. The series is classed as ADME, organism-based. The note with it: in vivo, 0.1 mg/kg. In outline: as §1
Series [5] can be described thus: AUC (infinity) in Sprague-Dawley rat at 100 ug/kg, po. Format: ADME, organism-based. Further details: dose 100 ug/kg, time infinity, route oral. The note with it: plasma, 0.1 mg/kg. In outline:
as §1

Series [6] is described as follows: AUC (infinity) in Sprague-Dawley rat at 100 ug/kg, iv. The series is classed as ADME, organism-based. Further details: dose 100 ug/kg, time infinity, route intravenous. To be noted: plasma, 0.1 mg/kg. A digest of the protocol: as §1
Series [7] is described as follows: Total clearance in Sprague-Dawley rat at 100 ug/kg, po. The series is classed as ADME, organism-based. The note with it: in vivo, 0.1 mg/kg. In outline:
as §1

The test system of series [8] is Rattus norvegicus. The series can be described thus: Toxicity in ovariectomized Sprague-Dawley rat osteoporosis model assessed as body weight loss at […], po administered once daily for 5 times per week. The series is classed as organism-based. The note with it: in vivo.
Series [9] deals with Rattus norvegicus. The series can be described thus: Toxicity in ovariectomized Sprague-Dawley rat osteoporosis model assessed as induction of hypercalcemia at 2 ug/kg, po administered once daily for 5 times per week. The series is classed as organism-based. The note with it: in vivo, 0.002 mg/kg. In outline: (§2)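 Female Sprague–Dawley rats, 8 weeks old, ovariectomized or sham-operated; from one day post-surgery, OVX groups (n = 8) given 0.22, 0.67 or 2.0 µg/kg orally in MCT vehicle (1 mL/kg), five times per week for 4 weeks. 24 h after last dose, serum calcium by autoanalyzer and distal femur BMD by dual-energy X-ray absorptiometry.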

The test system of series [10] is Rattus norvegicus. The series can be described thus: Toxicity in ovariectomized Sprague-Dawley rat osteoporosis model assessed as body weight loss at 2 ug/kg, po administered once daily for 5 times per week. The series is classed as organism-based. The note with it: in vivo, 0.002 mg/kg.
The nature of series [11]: Half life in Sprague-Dawley rat at 100 ug/kg, po. To be noted: in vivo, 0.1 mg/kg. Format: ADME, organism-based. In outline:
as §1

Series [12] deals with T1, Vitamin D3 receptor (Homo sapiens) (UniProt P11473).
T1 sequence (whole entry): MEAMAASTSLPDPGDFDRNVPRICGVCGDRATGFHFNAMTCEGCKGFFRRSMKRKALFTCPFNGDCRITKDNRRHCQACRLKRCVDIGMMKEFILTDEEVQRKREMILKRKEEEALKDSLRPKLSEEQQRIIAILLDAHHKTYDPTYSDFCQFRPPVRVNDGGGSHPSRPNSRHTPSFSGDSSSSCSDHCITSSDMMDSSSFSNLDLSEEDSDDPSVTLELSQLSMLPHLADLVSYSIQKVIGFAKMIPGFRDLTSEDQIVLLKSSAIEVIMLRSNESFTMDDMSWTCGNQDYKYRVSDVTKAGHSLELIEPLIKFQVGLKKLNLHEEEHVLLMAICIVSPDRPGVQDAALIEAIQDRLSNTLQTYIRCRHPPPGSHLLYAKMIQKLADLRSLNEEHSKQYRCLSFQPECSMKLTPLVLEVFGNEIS
The series can be described thus: Agonist activity at human VDR in human MG63 cells assessed as stimulation of VDRE-mediated luciferase reporter gene activity relative to 1,25(OH)2D3. Format: functional, cell-based. Further details: concentration or dose not given beside the values. The note with it: MG-63. (A reporter such as luciferase makes a cellular process visible.)

A short description of series [13]: Oral bioavailability in Sprague-Dawley rat at 100 ug/kg. The series is classed as ADME, organism-based. To be noted: in vivo, 0.1 mg/kg. A digest of the protocol:
as §1

Series [14] relates to Rattus norvegicus. The series can be described thus: Toxicity in ovariectomized Sprague-Dawley rat osteoporosis model assessed as induction of hypercalcemia at […], po administered once daily for 5 times per week. The note with it: in vivo. Format: organism-based.
The target in series [15] is T1, Vitamin D3 receptor (Homo sapiens). The experiment in a line: Agonist activity at human VDR in human MG63 cells assessed as stimulation of osteocalcin production by enzyme immunoassay relative to 1,25(OH)2D3. To be noted: MG-63. Further details: concentration or dose not given beside the values. The series is classed as functional, cell-based.
The nature of series [16]: Total clearance in Sprague-Dawley rat at 100 ug/kg, iv. The note with it: in vivo, 0.1 mg/kg. Format: ADME, organism-based. A digest of the protocol: as §1
Series [17] has as its system Rattus norvegicus. The series can be described thus: Prevention of bone mineral density loss in ovariectomized Sprague-Dawley rat osteoporosis model administered orally once daily for 5 times per week. Format: functional, organism-based. A digest of the protocol:
as §2

Turning to `CCC(CC)(c1ccc(OCC(O)C(C)(C)C)c(C)c1)c1ccc(OC[C@@H](O)CCC(=O)O)c(C)c1` (mixture of isomers), the results for the half-life in [1] and in [11] were 10.6 h and 8 h, respectively. For the same molecule, in series [2], the Cmax was found to be 11.6 ng/mL. In addition, the MRT came out at 9.2 h in series [3] and 12.3 h in [4]. Besides, the figures for the AUC(0-inf) in series [5] and in series [6] were 151 ng·h/mL and 1150 ng·h/mL, respectively. Also, the CL/F in series [7] is 11.5 mL/min/kg. For the same molecule, the Activity entry with Rattus norvegicus [8] is “Non-toxic”; with Rattus norvegicus [9], “Toxic”; in the series with Rattus norvegicus [10] it was “Toxic”; in series [12], 20%; in the series on Rattus norvegicus [14], “Non-toxic”; in series [15], 484%. The same molecule showed a bioavailability in series [13] of 13%. Further, the clearance in series [16] was 1.47 mL/min/kg. The inhibition entry with Rattus norvegicus [17] was “Dose-dependent effect”.
Regarding `CCC(CC)(c1ccc(CCC(O)C(C)(C)C)c(C)c1)c1ccc(OC[C@@H](O)CCC(=O)O)c(C)c1` (mixture of isomers), the Activity in series [12] came to 52%; in series [15], 68%.
For `CCC(CC)(c1ccc(OCCCCC(=O)O)c(C)c1)c1ccc(OCC(O)C(C)(C)C)c(C)c1` (racemic), the results for the half-life in series [1] and in series [11] were 1.3 h and 3.1 h, respectively. Moreover, the Cmax in series [2] amounted to 3.6 ng/mL. Moreover, the MRT in series [3] is 0.5 h; in series [4], 3.8 h. In addition, the figures for the AUC(0-inf) in series [5] and in series [6] were 10.9 ng·h/mL and 32.9 ng·h/mL, respectively. In series [7], this molecule had a CL/F of 156 mL/min/kg. The Activity stood at 19% in series [12] and 205% in [15]. This molecule also gave a bioavailability in [13] of 33%. This molecule also showed a clearance in [16] of 50.9 mL/min/kg.
For the molecule `CCC(CC)(c1ccc(CCC(O)C(C)(C)C)c(C)c1)c1ccc(OCCCCC(=O)O)c(C)c1` (racemic), the Activity in series [12] came out at 31%; in [15] it was 368%.
Consider `CCC(CC)(c1ccc(CCC(O)C(C)(C)C)c(C)c1)c1ccc(OCCCCCC(=O)O)c(C)c1` (racemic), for which the Activity in series [12] is 16%; in series [15] it was 168%.
As for `CCC(CC)(c1ccc(CCC(O)C(C)(C)C)c(C)c1)c1ccc(OCCCCCCC(=O)O)c(C)c1` (racemic), the Activity in series [12] worked out at 2.2%; in series [15], 9.3%.
As to `CCC(CC)(c1ccc(OCC(=O)O)c(C)c1)c1ccc(OCC(O)C(C)(C)C)c(C)c1` (racemic), the Activity in [12] was 1.4%; in series [15], below 13%.
The matching figures for `CCC(CC)(c1ccc(OCCC(=O)O)c(C)c1)c1ccc(OCC(O)C(C)(C)C)c(C)c1` (racemic): 6.2% and 49%.
The corresponding values for `CCC(CC)(c1ccc(OCCCC(=O)O)c(C)c1)c1ccc(OCC(O)C(C)(C)C)c(C)c1` (racemic) are 2.6% and below 13%.

What is called half-life is the time needed for the level to fall by half in the phase considered. Usually Cmax stands for the maximum level reached in the sampled fluid or tissue. A word on the MRT: it is the average time that molecules of a dose stay in the body. What is called AUC(0-inf) is the area under the concentration-time curve extrapolated to infinity. The term CL/F denotes the apparent clearance, not corrected for the fraction that reaches the circulation. In general, bioavailability refers to the share of a dose that reaches the circulation, judged against a reference dose that is usually intravenous. As a reminder, the clearance is a measure of how efficiently the substance is removed, as volume per time.
